Reference: ChEMBL document CHEMBL4145676, “Mathematical and Structural Characterization of Strong Nonadditive Structure-Activity Relationship Caused by Protein Conformational Changes” (J Med Chem, 2018)

experiment: Inhibition of GST tagged PDE2 (unknown origin) assessed as reduction in FAM-cAMP hydrolysis pre-incubated for 5 mins before FAM-cAMP addition and measured after 30 mins by IMAP assay; design: species or system Homo sapiens
Method in brief: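 Compound added from 1 mM DMSO stock, 5 min at rt. FAM-cAMP then added at 200 nM final, 30 min at rt. Stopped with IMAP Tb binding reagent, 1 h at rt. Plate reader read-out gives pIC50, run in quadruplicate.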

Structure (SMILES)	pIC50
Cc1nc2ccc(C(=O)NC(C)C)cc2n2c(-c3cc(OCC(C)C)ccc3Cl)nnc12	9.46
Cc1nc2ccc(C(=O)NC(C)C)cc2n2c(-c3cc(F)ccc3Cl)nnc12	9.17
Cc1nc2ccc(C(=O)NC34CC5CC(CC(C5)C3)C4)cc2n2c(-c3ccccc3Cl)nnc12	9.77
Cc1nc2ccc(C(=O)NC34CC5CC(CC(C5)C3)C4)cc2n2c(-c3cc(OC(C)(C)C)ccc3Cl)nnc12	7.58
Cc1nc2ccc(C(=O)NC34CC5CC(CC(C5)C3)C4)cc2n2c(-c3cc(OC(C)C)ccc3Cl)nnc12	7.94
Cc1nc2ccc(C(=O)NC34CC5CC(CC(C5)C3)C4)cc2n2c(-c3cc(F)ccc3Cl)nnc12	9.58
Cc1nc2ccc(C(=O)NC(C)(C)C)cc2n2c(-c3ccccc3Cl)nnc12	9.47
Cc1nc2ccc(C(=O)NC(C)C)cc2n2c(-c3cc(OC(C)(C)C)ccc3Cl)nnc12	9.1
CNC(=O)c1ccc2nc(C)c3nnc(-c4cc(OC(C)(C)C)ccc4Cl)n3c2c1	9.16
Cc1nc2ccc(C(=O)NC(C)C)cc2n2c(-c3cc(OC(C)C)ccc3Cl)nnc12	8.99
CNC(=O)c1ccc2nc(C)c3nnc(-c4ccccc4Cl)n3c2c1	8.55
CNC(=O)c1ccc2nc(C)c3nnc(-c4cc(F)ccc4Cl)n3c2c1	8.69
Cc1nc2ccc(C(=O)NC(C)(C)C)cc2n2c(-c3cc(OCC(C)C)ccc3Cl)nnc12	8.75
Cc1nc2ccc(C(=O)NC(C)(C)C)cc2n2c(-c3cc(OC(C)C)ccc3Cl)nnc12	8.3
Cc1nc2ccc(C(=O)NC(C)(C)C)cc2n2c(-c3cc(F)ccc3Cl)nnc12	9.3
Cc1nc2ccc(C(=O)NC(C)(C)C)cc2n2c(-c3cc(OC(C)(C)C)ccc3Cl)nnc12	8.35
Cc1nc2ccc(C(=O)NC34CC5CC(CC(C5)C3)C4)cc2n2c(-c3cc(OCC(C)C)ccc3Cl)nnc12	7.74
COc1ccc(Cl)c(-c2nnc3c(C)nc4ccc(C(=O)NC56CC7CC(CC(C7)C5)C6)cc4n23)c1	9.49
Cc1nc2ccc(C(=O)NC(C)C)cc2n2c(-c3ccccc3Cl)nnc12	9.57

Next, values leading:

pIC50	Structure (SMILES)
9.52	Cc1nc2ccc(C(=O)NCC(C)C)cc2n2c(-c3ccccc3Cl)nnc12
8.88	Cc1nc2ccc(C(=O)NCC(C)C)cc2n2c(-c3cc(OC(C)(C)C)ccc3Cl)nnc12
8.93	Cc1nc2ccc(C(=O)NCC(C)C)cc2n2c(-c3cc(OC(C)C)ccc3Cl)nnc12
9.29	Cc1nc2ccc(C(=O)NCC(C)C)cc2n2c(-c3cc(OCC(C)C)ccc3Cl)nnc12
9.42	COc1ccc(Cl)c(-c2nnc3c(C)nc4ccc(C(=O)NCC(C)C)cc4n23)c1
8.96	COc1ccc(Cl)c(-c2nnc3c(C)nc4ccc(C(=O)NC(C)C)cc4n23)c1
9.16	CNC(=O)c1ccc2nc(C)c3nnc(-c4cc(OC(C)C)ccc4Cl)n3c2c1
9.61	CNC(=O)c1ccc2nc(C)c3nnc(-c4cc(OCC(C)C)ccc4Cl)n3c2c1
9.37	Cc1nc2ccc(C(=O)NCC(C)C)cc2n2c(-c3cc(F)ccc3Cl)nnc12
8.74	CNC(=O)c1ccc2nc(C)c3nnc(-c4cc(OC)ccc4Cl)n3c2c1
9	COc1ccc(Cl)c(-c2nnc3c(C)nc4ccc(C(=O)NC(C)(C)C)cc4n23)c1
